HIF activator: HIF pathway transcriptional activators, primary screen, cell-based, U2OS HRE-luciferase, luminescence. U2OS HRE-luciferase reporter; normalized: DMSO 0%, desferrioxamine 100%. activation, % at 7.5 µM (by protocol). 0.32% of 300,000 active. AID 1910, 2009;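 active = mean activation of at least 10% of the iron chelator positive control signal, with at least half of replicates also reaching 10%; inconclusive = mean and replicate majority disagree about reaching 10%; inactive = mean and most replicates under 10%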
PolyA inh: polyadenylation inhibitors in yeast reporter cells, primary screen, luminescence, S. cerevisiae | 0.02% of 300,000 active | S. cerevisiae SKY197-pL101 polyadenylation reporter, beta-gal luminescence; efflux-impaired pdr1/pdr3 knockout yeast; score 100 = 6 SD above DMSO | activity score, % at 12 µM;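 active = lowest replicate activity score at least 50, where 100 means six control SD above control mean; inconclusive = lowest score under 50 but half or more replicates reach 50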;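 note: yeast exposed to compound for 9 h at 30 °C; higher score means more reporter readthrough which indicates perturbed polyadenylation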
T cruzi inh: inhibitors of intracellular T. cruzi growth, primary screen, luminescence, NIH3T3 host cells; AID 1885, 2009; inhibition, % (no concentration beside the values); T. cruzi beta-gal in NIH3T3, 90 h; 1.4% of 300,000 active;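 active = mean inhibition across valid replicates above about 55%, limit read from the data; inconclusive = mean below that limit but half or more replicates reach it; inactive = mean below it, under half of replicates reach it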;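 note: signal also drops with host cell toxicity which is not excluded here; 0% = plate median of DMSO wells and 100% = zero luminescence signal; higher percent means less beta-gal luminescence so fewer parasites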
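System: Mouse NIH/3T3 fibroblasts infected with β-gal-expressing T. cruzi Tulahuen C4 | Quantity: NIH/3T3 cells, 5,000 per well | Reagent: 5000 reporter trypomastigotes per well | Dosing: Compound pinned at 50 nL/well, DMSO | Schedule: 3 h host attachment, then at least 90 h co-culture | Detection: GalScreen luminescence, 60 min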
Calb FLC: C. albicans growth inhibition with fluconazole, primary screen, CaCi-2 strain, Alamar Blue fluorescence; AID 1979, 2009; 0.57% of 300,000 active; growth inhibition, % (concentration not given with the values); C. albicans CaCi-2 (fluconazole-resistant clinical isolate) + fluconazole, 48 h;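 active = growth inhibition above about 58% in most replicates, limit read from the data, passing the limit was not always enough; inconclusive = exactly half the replicates above a set limit; inactive = most replicates below a set limit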;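 note: all wells also contain fluconazole at 8 µg/ml as a sub-toxic cotreatment; 0% = median of DMSO wells and 100% = median of geldanamycin control wells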
CSC inhib: cancer stem cell viability inhibitors, primary screen, luminescence; inhibition, % at 7.5 µM; 1.1% of 300,000 active; AID 2717, 2010; cancer stem cell-like cells viability; in the data active = inhibition above about 75%; inconclusive = no clear call, values can overlap the other calls; tested in HMLE shEcad cells
Beta cell apopt: inhibitors of cytokine-induced beta cell apoptosis, primary screen, luminescence; 0.8% of 300,000 active; protection from apoptosis, % (no concentration beside the values); INS-1E cytokine-induced death, ATP luminescence, 48 h; percent of positive-control rescue, neutral wells zero; AID 435005, 2010;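 active = Every replicate reaches about 75%, or at least half do and their mean reaches it too, limit read from the data; inconclusive = At least half of replicates reach the limit but their mean does not; inactive = Under half of replicates reach the limit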;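 note: 0% = cytokine-treated negative control wells and 100% = positive control rescue; higher means more ATP so stronger rescue from cytokine killing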
* hit, by the source's call; ? = inconclusive; nt = no result shown. Compounds with a hit are over-represented: about 3.1% of the library has one in this group of screens.

SMILES	HIF activator	PolyA inh	T cruzi inh	Calb FLC	CSC inhib	Beta cell apopt
O=C(/C=C/c1ccc(Br)cc1)NC(=S)N1C[C@H]2C[C@H](C1)c1cccc(=O)n1C2	0	-1	0	3	1	-2
Cc1ccc(CN2CCN(Cc3ccccc3)CC2)cc1	0	-7	59*	-29	20	-1
CCCC1COC(Cn2cncn2)(c2ccc(Cl)cc2Cl)O1 (stereo not given)	0	-46	65*	11	-1	nt
CN(C)CCN=Cc1c(O)n(CCC2=CCCCC2)c(=O)[nH]c1=O	0	26	-11	-4	-2	-2
O=[N+]([O-])CCO	nt	nt	nt	nt	-15	1
C[C@]12CCC(=O)C=C1C=CC1C2CC[C@]2(C)C(=O)CCC12 (stereo not given in full)	nt	nt	nt	nt	-16	1
COc1ccccc1CN1CCCC(C(=O)c2ccccc2SC)C1 (stereo not given)	0	2	60*	-9	-9	1
COC(=O)C1=C(c2cccc(OC)c2OC)C[C@@H]2CC[C@H]1N2C(=O)NCC1CC1	0	-1	-4	-18	-7	-3
c1ccc(CN2CCN(Cc3ccc4ccccc4c3)CC2)cc1	1	0	38	-6	34	-1
O=c1c2ccccc2nc(/C=C/c2ccccc2F)n1-c1ccccc1O	0	6	-7	1	98*	14
C/C(=N\Nc1ccccc1)c1c(O)[nH]c(=O)[nH]c1=O	0	8	32	-21	82*	nt
C/C(=N\Nc1ccccc1)c1c(O)n(-c2ccccc2)c(=O)[nH]c1=O	nt	-25	nt	-21	75*	1
CN1CCN(c2ccc([N+](=O)[O-])c3no[n+]([O-])c23)CC1	-5	28	49	8	104*	107*
Cc1cc(=O)oc2cc(OCC(=O)N3CCC(C(=O)O)(c4ccccc4)CC3)ccc12	0	-21	-8	-5	-6	-6
CCOC(=O)C(=CNc1ccc(C(O)(C(=O)OCC)C(F)(F)F)cc1C)C(=O)OCC (stereo not given)	0	4	17	2	11	97*
CCOc1cc2c(cc1OCC)-n1cccc1C(c1ccc(C(C)C)cc1)NC2 (stereo not given)	-1	-6	48	-2	?	28
CCCCCCOc1ccc(CN2CCN(CCO)CC2)cc1	0	-57	52	-8	83*	4
CSc1ccc(CNC(C)C(O)c2ccccc2)cc1 (stereo not given)	1	-3	12	-7	6	4
COC(=O)C1=C(c2cc3ccccc3s2)C[C@@H]2CC[C@H]1N2C(=O)N1CCC(O)CC1	-3	0	31	1	10	1
Cc1ccccc1[N+](=O)[O-]	nt	nt	nt	nt	-13	5
Cn1c(O)c(C(=O)c2ccccc2)c(=O)n(C)c1=O	0	4	-1	-2	-12	-1
CCN1CCN(C(=O)COc2ccc3oc4c(c3c2)CCCC4)CC1	nt	nt	nt	nt	-4	-4
O=C(c1cccnc1)c1cc2ccccc2[nH]1	16*	11	2	5	-2	-1
CNCC(O)c1cc(OCc2ccccc2)c(OCc2ccccc2)cc1F (stereo not given)	-3	-14	2	32	-21	6
CCCCCCC(C)(C)c1ccc([C@@H]2C[C@H](O)CC[C@H]2CCCO)c(O)c1	nt	nt	nt	nt	103*	6
SMILES	HIF activator	PolyA inh	T cruzi inh	Calb FLC	CSC inhib	Beta cell apopt
CCCC/C(C)=C/[C@@H](NP(=O)(c1ccccc1)c1ccccc1)c1ccccc1	0	0	40	5	114*	4
C/C(=N\Nc1ccccc1)c1c(O)n(Cc2ccccc2)c(=O)[nH]c1=O	0	-3	-2	19	110*	3
O=[N+]([O-])c1ccc(Cl)c([N+](=O)[O-])c1	nt	nt	nt	nt	102*	14
Cc1ccccc1-n1c(CNc2ccccc2)nc2ccccc2c1=O	0	-12	-5	0	-4	nt
Oc1ccc(C(=C(Cl)Cl)c2ccc(O)cc2)cc1	-1	29	-13	-8	11	-8
CCN1CCN(c2ccc([N+](=O)[O-])cc2C=C2C(=O)NC(=O)NC2=O)CC1	24*	6	24	-1	-5	-7
COc1ccc(OC)c(N2C(=O)NC(=O)/C(=C/c3ccc([N+](=O)[O-])s3)C2=O)c1	0	-14	65*	-6	-2	-2
CN1CC(C(=O)c2ccc([N+](=O)[O-])cc2)C(c2ccc(Cl)cc2)C1 (stereo not given)	-2	-2	31	-12	-10	-1
O=[N+]([O-])c1ccc(O)c([N+](=O)[O-])c1	0	-6	4	nt	5	7
C/C(=N\Nc1ccccc1)c1c(O)n(C)c(=O)n(C)c1=O	0	-32	53	-1	91*	-4
COc1cc2c(cc1OC)C(C(=O)N(C)C1CCCCC1)C1CCCCN1C2=O (stereo not given)	0	10	5	-2	-7	-6
CC1(C)C[C@H]2C=C(C=O)[C@]3(C=O)C[C@]3(C)[C@H]2C1	-4	-15	?	-16	-6	105*
Cc1cc([N+](=O)[O-])c2ccccc2[n+]1[O-]	2	-6	79*	?	32	115*
COc1ccccc1CN1CCCC(C(=O)c2ccccc2OC)C1 (stereo not given)	-1	-1	18	-4	-3	4
COC(=O)C1=C(c2ccc(Cl)c(C(F)(F)F)c2)C[C@@H]2CC[C@H]1N2C(=O)NCCOc1ccccc1	nt	nt	nt	nt	7	-2
CC(C)=CCc1c(O)cc2c(c1O)C(=O)CC(c1ccc(O)cc1)O2 (stereo not given)	1	-5	-10	3	99*	nt
CCCN(CC1CC1)CC(O)c1ccccc1 (stereo not given)	0	-6	-6	nt	1	-8
O=c1c2ccccc2nc(/C=C/c2ccccc2O)n1-c1ccccc1O	-2	-2	11	11	45	6
CNc1ccc2oc(C[C@H]3O[C@@]4(CC[C@H]3C)O[C@H]([C@H](C)C(=O)c3ccc[nH]3)[C@H](C)C[C@H]4C)nc2c1C(=O)O	0	-28	28	nt	106*	109*
O=C(/C=C/c1ccc2c(c1)OCO2)c1c(O)n(CCC2=CCCCC2)c(=O)[nH]c1=O	nt	nt	nt	nt	84*	1
CN1CCN(c2ccc(S(C)(=O)=O)cc2[N+](=O)[O-])CC1	1	-10	6	-13	10	-3
CC/C(=N\NC(=S)Nc1ccccc1)c1c(O)[nH]c(=O)[nH]c1=O	1	-14	-8	7	-15	2
